Dynein cargo inh = dynein cargo transport inhibition; 3617.4 mouse cells, GR-EGFP nuclear translocation imaging; test concentration mostly 20 µM; stimulated with dexamethasone, 1 µM; stronger effect = lower value; z-score, hits read low; hit rate 0.47% among 220,000; AID 1381;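 active = plate z-score of nuclear minus cytoplasmic receptor signal below a set negative limit, without overly bright fluorescence or cell loss, cut at about -3.5 in these data, passing the limit was not always enough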;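 also: z-score of nuclear minus cytoplasmic ring GR-EGFP intensity difference per well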
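medium = tetracycline-free induction medium containing charcoal-stripped FBS | also added = 1.0 µM final dexamethasone stimulus | schedule = 48 h induction, 1 h compound, 30 min dex at 37 °C | technique = fixed, Hoechst-stained cells imaged at 10x for EGFP | measure = GR-EGFP nuclear translocation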
Autophagy mod = autophagy modulation, high-content screen | calls only at 10 µM (by protocol) | hit rate 0.98% among 190,000 | MEF GFP-LC3 puncta imaging; test concentration mostly 10 µM | AID 463193;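 active = percentage of spot-positive cells more than 3 SD above its plate mean, without a fluorescence outlier flag or 80% toxicity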;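 also: spot-positive cell cutoff set from DMSO-treated cells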
Lmaj promast = inhibitors of Leishmania major promastigote growth; Leishmania major promastigotes, resazurin fluorescence viability; AID 1063; hit rate 9% among 200,000; inhibition, % at 10 µM; in the data active = inhibition above about 50%;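 also: promastigotes grown with compound for 44 hours at 28 °C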
PTEN del growth = suppresses growth of cells with PTEN deletion. hit rate 1.2% among 140,000. viability, % at 10 µM. HCT116 PTEN-null viability, CellTiter-Glo, 60 h; stronger effect = lower value;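 active = viability at or below a set limit, 4 SD under the median of all tested compounds, cut at about 3.7% in these data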;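 also: PTEN knockout HCT116 line with beta catenin targeted HCT116 as companion control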
HCT116 bCat-KO = beta-catenin-lacking colon tumor cell growth suppression | HCT116 beta-catenin knockout viability, CellTiter-Glo, 60 h; stronger effect = lower value | viability, % at 10 µM | hit rate 1.5% among 140,000;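 active = viability at or under a set limit, the compound median less 4 SD, cut at about 6% in these data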;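 also: 0% = Hyamine 1622 control at 20 µM and 100% = untreated cell control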
An asterisk follows results filed as active. In the library only some 9.2% were active in any assay of this set; here they are far more common.

For CCN(CC)S(=O)(=O)c1ccc2c(c1)nc(CCC(=O)OCC(=O)Nc1c(F)cccc1F)n2C the results were Dynein cargo inh 1.66, Autophagy mod inactive, Lmaj promast -6.2, PTEN del growth 91.0 and HCT116 bCat-KO 98.1.
`O=C(CNC(=O)c1ccccc1Br)N/N=C/c1cc(Br)ccc1O` gave Dynein cargo inh -0.189, Autophagy mod inactive and Lmaj promast 58.1*.
`CC1=NN(c2ccc(F)cc2)C(=O)C1C(c1cccc(O)c1)c1c(C)[nH]n(-c2ccc(F)cc2)c1=O` (centres undefined) gave Dynein cargo inh 1.32, Autophagy mod inactive, Lmaj promast 71.7*, PTEN del growth 77.8 and HCT116 bCat-KO 71.4.
CCOC(=O)n1c(=O)n(Cc2ccc(Cl)c(Cl)c2)c2ccccc21 was read as Dynein cargo inh 0.113, Autophagy mod inactive, Lmaj promast -2.9, PTEN del growth 77.1 and HCT116 bCat-KO 75.7.
Screening CC(C)(C)OC(=O)N1CCC(c2c(C(=O)O)cnn2-c2ccc(Cl)cc2)CC1 returned Dynein cargo inh 0.532, Autophagy mod inactive, Lmaj promast -3.7, PTEN del growth 115.5 and HCT116 bCat-KO 98.9.
For CCCNC(=O)COC(=O)c1ccccc1C(=O)c1ccc(Cl)c([N+](=O)[O-])c1 the results were Dynein cargo inh -2.02, Autophagy mod inactive and Lmaj promast 11.1.
`CCC1=NNc2cccc3c(OC)ccc1c23` gave Dynein cargo inh -0.585, Autophagy mod inactive, Lmaj promast 100.5*, PTEN del growth 72.2 and HCT116 bCat-KO 78.2.
`Cc1cccc(/C=C/C(=O)c2ccc(NC3=NCCCS3)cc2)c1` gave Dynein cargo inh -0.897, Autophagy mod inactive, Lmaj promast 77.0*, PTEN del growth 4.0 and HCT116 bCat-KO 10.5.
For CCCCNCc1ccc(OCc2ccc(Cl)nc2)c(OC)c1 the results were Dynein cargo inh -0.53.
N#CC(C(=O)NCc1ccccc1)c1nc2ccccc2nc1N1CCCC1 (centres undefined) was read as Dynein cargo inh 1.8, Autophagy mod active, Lmaj promast 1.6, PTEN del growth 72.1 and HCT116 bCat-KO 77.2.
Screening Cc1cc(C(F)F)n2nc(C(=O)Nc3cccnc3Cl)nc2n1 returned Dynein cargo inh 1.66, Autophagy mod inactive, Lmaj promast 5.9, PTEN del growth 89.6 and HCT116 bCat-KO 75.5.
`CCOc1ccccc1NC(=O)C1CCN(C(=O)c2cccs2)CC1` gave Dynein cargo inh -1.2, Autophagy mod active and Lmaj promast -2.2.
CC1CCCc2sc3nc(N4CCN(CCO)CC4)n4ncnc4c3c21 (centres undefined) was read as Dynein cargo inh -0.586, Autophagy mod inactive, Lmaj promast 90.8*, PTEN del growth 92.2 and HCT116 bCat-KO 91.8.
O=C(CNC(=O)c1ccncc1)N/N=C/c1cc(Br)ccc1O was read as Dynein cargo inh -0.459, Autophagy mod inactive, Lmaj promast 98.4*, PTEN del growth 89.3 and HCT116 bCat-KO 89.1.
`CC(Sc1nc(N)cc(=O)[nH]1)C(=O)Nc1cccc(Cl)c1` (centres undefined) gave Dynein cargo inh -0.758, Autophagy mod inactive, Lmaj promast 56.1*, PTEN del growth 88.5 and HCT116 bCat-KO 89.5.
CCNC(=S)N(Cc1ccco1)Cc1cc2cc(OCC)ccc2[nH]c1=O was read as Dynein cargo inh -1.07, Autophagy mod inactive and Lmaj promast 33.1.
`CC(NC(=O)C12CC3CC(CC(C3)C1)C2)C(=O)N/N=C/C1=C(N2CCOCC2)C(=C\c2ccccc2)/CC1` (centres undefined) gave Dynein cargo inh 0.616, Autophagy mod inactive, Lmaj promast 100.3*, PTEN del growth 61.7 and HCT116 bCat-KO 64.7.
`O=C(NCC1COc2ccccc2O1)c1ccc(Cl)cc1` (centres undefined) gave Dynein cargo inh -0.322, Autophagy mod inactive, Lmaj promast -0.2, PTEN del growth 83.2 and HCT116 bCat-KO 98.0.
`COCCSc1nnc(NC(=O)CSCc2ccccc2)s1` gave Dynein cargo inh -0.624, Autophagy mod inactive, Lmaj promast -9.4, PTEN del growth 93.6 and HCT116 bCat-KO 92.5.
Clc1ccccc1CN1CCN(/N=C/C=C/c2ccco2)CC1 was read as Dynein cargo inh -0.241.
COc1cc(C(=O)NC(=S)N(CCc2ccccc2)CCc2ccccc2)cc(OC)c1OC was read as Dynein cargo inh 1.44, Autophagy mod inactive, Lmaj promast 99.3*, PTEN del growth 16.5 and HCT116 bCat-KO 24.9.
Cc1nccc(-c2cc(-c3ccc(Cl)cc3Cl)no2)n1 was read as Dynein cargo inh -0.79.
CC(Oc1ccc(Cl)cc1Cl)C(=O)NNC(=O)C(=O)N1CCCCC1 (centres undefined) was read as Dynein cargo inh 1.41, Autophagy mod inactive, Lmaj promast 60.4*, PTEN del growth 93.8 and HCT116 bCat-KO 93.9.
Screening CCCCOC(=O)CCc1c(C)n[nH]c1C returned Dynein cargo inh 0.49.
CCN(CC)C(=O)c1ccc(COc2ccccc2Br)o1 was read as Dynein cargo inh -0.201, Autophagy mod inactive, Lmaj promast 87.7*, PTEN del growth 62.7 and HCT116 bCat-KO 48.5.
`O=C(NNc1c2ccccc2nc2ccccc12)c1cccc(O)c1` gave Dynein cargo inh 2.13, Autophagy mod inactive, Lmaj promast 89.8*, PTEN del growth 44.8 and HCT116 bCat-KO 45.0.
Screening COc1ccc(/C=N/NC(=O)c2nc(-c3ccccc3)n(-c3ccccc3)n2)cc1 returned Dynein cargo inh -0.228, Autophagy mod inactive, Lmaj promast 44.5, PTEN del growth 89.8 and HCT116 bCat-KO 91.4.
COc1cc(O)c(C(CC(=O)N2CCCC(C)C2)c2cc(OC)c(OC)c(OC)c2)c(OC)c1 (centres undefined) was read as Dynein cargo inh -0.632.
For O=C(Nc1cccnc1)c1ccc(NS(=O)(=O)c2cc([N+](=O)[O-])ccc2Cl)cc1 the results were Dynein cargo inh -1.32.
`COc1ccc(C(C(=O)NC2CCCC2)N(C(=O)c2snc(-c3ccc(F)cc3)c2N)c2ccc(OC)cc2)cc1` (centres undefined) gave Dynein cargo inh 0.366, Autophagy mod inactive, Lmaj promast 63.0*, PTEN del growth 61.6 and HCT116 bCat-KO 71.2.
`COc1ccc(Cl)cc1NC(=O)CN1CCC(n2nnc3ccccc32)CC1` gave Dynein cargo inh -0.207, Autophagy mod inactive, Lmaj promast 12.6, PTEN del growth 83.2 and HCT116 bCat-KO 85.4.
O=C(CCCc1c[nH]c2ccccc12)Nc1ccc2ccccc2c1 was read as Dynein cargo inh 0.802, Autophagy mod inactive, Lmaj promast 51.8*, PTEN del growth 79.0 and HCT116 bCat-KO 79.3.
`CC1CCN(C(=O)CSCC(=O)O)CC1` gave Dynein cargo inh 1.3, Autophagy mod inactive and Lmaj promast -7.2.
`O=C(NC1=C(Nc2ccc(Cl)cc2)C(=O)c2ccccc2C1=O)c1ccccc1` gave Dynein cargo inh -0.183, Autophagy mod inactive, Lmaj promast 77.7*, PTEN del growth 49.4 and HCT116 bCat-KO 34.2.
`CCOCCCNCc1cccc(OC)c1` gave Dynein cargo inh -0.903, Autophagy mod inactive, Lmaj promast 81.8*, PTEN del growth 100.8 and HCT116 bCat-KO 106.3.
For O=c1oc2ccccc2cc1-c1csc(Nc2nc3c(F)cccc3s2)n1 the results were Dynein cargo inh 2.84, Autophagy mod active, Lmaj promast 5.5, PTEN del growth 2.5* and HCT116 bCat-KO 5.1*.

High-throughput results (PubChem BioAssay)
